Laboratory results taken from ChEMBL document CHEMBL2016554, “Synthesis, biological evaluation and molecular docking studies of 1,3,4-oxadiazole derivatives as potential immunosuppressive agents” (Bioorg Med Chem, 2012).

Tests used:
[1] = Cytotoxicity against BALB/c mouse lymph node cells at 10 uM after 24 hrs MTT assay
[2] = Immunosuppressive activity in BALB/c mouse lymph node cells assessed as inhibition of concanavalin A-stimulated cell proliferation at 1 uM administered 24 hrs post concanavalin A stimulation and measured 72 hrs after compound dosing by MTT assay; type: functional
Outline: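 BALB/c mouse lymph node cells, 5 × 10^5 per well, stimulated with 5 µg/mL ConA for 24 h, then left untreated or given compound at 1 µM for 72 h. MTT added 4 h before the end, formazan dissolved in DMSO, OD570 read. Inhibition = (control OD570 − compound OD570)/control OD570 × 100, with untreated cells as control. Values are means of three experiments.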

[3] = molecular target: Phosphatidylinositol 4,5-bisphosphate 3-kinase catalytic subunit beta isoform (Homo sapiens, UniProt P42338); assay: Inhibition of human wild type PI3Kbeta expressed in Sf21 cells co-expressing N-terminal His-tagged human p85a using L-alpha-phosphatidylinositol substrate by TLC based phosphor imaging
[4] = molecular target: T1, Phosphatidylinositol 4,5-bisphosphate 3-kinase catalytic subunit delta isoform (Homo sapiens, UniProt O00329); assay: Inhibition of PI3Kdelta expressed in cells co-expressing N-terminal His-tagged human p85a using L-alpha-phosphatidylinositol substrate by TLC based phosphor imaging; type: cell-based
T1 sequence (O00329 whole entry): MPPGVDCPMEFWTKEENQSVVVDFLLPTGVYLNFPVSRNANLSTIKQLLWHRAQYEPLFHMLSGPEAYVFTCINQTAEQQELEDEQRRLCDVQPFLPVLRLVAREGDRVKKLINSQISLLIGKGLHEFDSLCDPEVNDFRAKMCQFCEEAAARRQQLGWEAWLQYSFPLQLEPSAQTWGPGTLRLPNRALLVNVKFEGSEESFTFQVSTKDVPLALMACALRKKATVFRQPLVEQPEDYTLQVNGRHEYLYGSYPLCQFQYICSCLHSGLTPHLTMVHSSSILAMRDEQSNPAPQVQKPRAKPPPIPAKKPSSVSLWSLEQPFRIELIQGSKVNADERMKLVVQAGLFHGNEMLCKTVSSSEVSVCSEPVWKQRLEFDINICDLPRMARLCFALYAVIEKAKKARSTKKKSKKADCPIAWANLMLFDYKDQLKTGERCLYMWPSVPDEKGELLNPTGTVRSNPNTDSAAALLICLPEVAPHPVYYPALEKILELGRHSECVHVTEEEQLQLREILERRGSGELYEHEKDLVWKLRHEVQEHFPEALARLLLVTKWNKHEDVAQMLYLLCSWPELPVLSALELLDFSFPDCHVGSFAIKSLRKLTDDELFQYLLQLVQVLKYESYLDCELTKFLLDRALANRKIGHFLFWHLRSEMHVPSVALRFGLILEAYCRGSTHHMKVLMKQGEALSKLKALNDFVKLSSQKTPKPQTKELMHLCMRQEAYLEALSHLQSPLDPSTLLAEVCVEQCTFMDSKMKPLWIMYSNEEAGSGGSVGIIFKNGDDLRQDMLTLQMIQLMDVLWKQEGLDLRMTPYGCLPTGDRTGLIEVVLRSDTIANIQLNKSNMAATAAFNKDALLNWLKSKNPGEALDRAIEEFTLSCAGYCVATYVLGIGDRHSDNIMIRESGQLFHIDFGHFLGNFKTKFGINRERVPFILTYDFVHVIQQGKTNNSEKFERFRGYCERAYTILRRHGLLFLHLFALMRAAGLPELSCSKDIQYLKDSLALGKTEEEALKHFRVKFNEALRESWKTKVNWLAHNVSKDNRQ

[5] = Inhibition of N-terminal His-tagged bovine PI3Kgamma expressed in Sf21 cells using L-alpha-phosphatidylinositol substrate by TLC based phosphor imaging; design: species or system Bos taurus
[6] = molecular target: Phosphatidylinositol 4,5-bisphosphate 3-kinase catalytic subunit alpha isoform (Mus musculus, UniProt P42337); assay: Inhibition of mouse wild type PI3Kalpha expressed in Sf21 cells co-expressing N-terminal His-tagged human p85a using L-alpha-phosphatidylinositol substrate by TLC based phosphor imaging
[7] = Induction of apoptosis in BALB/c mouse concanavalin A-stimulated lymph node cells assessed as early apoptotic cells at 16 uM administered 24 hrs post concanavalin A stimulation and measured 24 hrs after by Annexin-V-FITC/propidium iodide staining based flow cytometry (reference value: 4.52 %); type: functional
[8] = Induction of apoptosis in BALB/c mouse concanavalin A-stimulated lymph node cells assessed as late apoptotic cells at 16 uM administered 24 hrs post concanavalin A stimulation and measured 24 hrs after by Annexin-V-FITC/propidium iodide staining based flow cytometry (reference value: 17.49 %); type: functional
[9] = Induction of apoptosis in BALB/c mouse concanavalin A-stimulated lymph node cells assessed as late apoptotic cells at 1 uM administered 24 hrs post concanavalin A stimulation and measured 24 hrs after by Annexin-V-FITC/propidium iodide staining based flow cytometry (reference value: 17.49 %); type: functional
[10] = Induction of apoptosis in BALB/c mouse concanavalin A-stimulated lymph node cells assessed as early apoptotic cells at 1 uM administered 24 hrs post concanavalin A stimulation and measured 24 hrs after by Annexin-V-FITC/propidium iodide staining based flow cytometry (reference value: 4.52 %); type: functional
Mus musculus = assay: Induction of apoptosis in BALB/c mouse concanavalin A-stimulated lymph node cells assessed as late apoptotic cells administered 24 hrs post concanavalin A stimulation and measured 24 hrs after by Annexin-V-FITC/propidium iodide staining based flow cytometry; type: functional
[11] = Induction of apoptosis in BALB/c mouse concanavalin A-stimulated lymph node cells assessed as late apoptotic cells at 4 uM administered 24 hrs post concanavalin A stimulation and measured 24 hrs after by Annexin-V-FITC/propidium iodide staining based flow cytometry (reference value: 17.49 %); type: functional
[12] = Induction of apoptosis in BALB/c mouse concanavalin A-stimulated lymph node cells assessed as early apoptotic cells at 4 uM administered 24 hrs post concanavalin A stimulation and measured 24 hrs after by Annexin-V-FITC/propidium iodide staining based flow cytometry (reference value: 4.52 %); type: functional

Chain of Phosphatidylinositol 4,5-bisphosphate 3-kinase catalytic subunit alpha isoform (P42337 whole entry, canonical isoform): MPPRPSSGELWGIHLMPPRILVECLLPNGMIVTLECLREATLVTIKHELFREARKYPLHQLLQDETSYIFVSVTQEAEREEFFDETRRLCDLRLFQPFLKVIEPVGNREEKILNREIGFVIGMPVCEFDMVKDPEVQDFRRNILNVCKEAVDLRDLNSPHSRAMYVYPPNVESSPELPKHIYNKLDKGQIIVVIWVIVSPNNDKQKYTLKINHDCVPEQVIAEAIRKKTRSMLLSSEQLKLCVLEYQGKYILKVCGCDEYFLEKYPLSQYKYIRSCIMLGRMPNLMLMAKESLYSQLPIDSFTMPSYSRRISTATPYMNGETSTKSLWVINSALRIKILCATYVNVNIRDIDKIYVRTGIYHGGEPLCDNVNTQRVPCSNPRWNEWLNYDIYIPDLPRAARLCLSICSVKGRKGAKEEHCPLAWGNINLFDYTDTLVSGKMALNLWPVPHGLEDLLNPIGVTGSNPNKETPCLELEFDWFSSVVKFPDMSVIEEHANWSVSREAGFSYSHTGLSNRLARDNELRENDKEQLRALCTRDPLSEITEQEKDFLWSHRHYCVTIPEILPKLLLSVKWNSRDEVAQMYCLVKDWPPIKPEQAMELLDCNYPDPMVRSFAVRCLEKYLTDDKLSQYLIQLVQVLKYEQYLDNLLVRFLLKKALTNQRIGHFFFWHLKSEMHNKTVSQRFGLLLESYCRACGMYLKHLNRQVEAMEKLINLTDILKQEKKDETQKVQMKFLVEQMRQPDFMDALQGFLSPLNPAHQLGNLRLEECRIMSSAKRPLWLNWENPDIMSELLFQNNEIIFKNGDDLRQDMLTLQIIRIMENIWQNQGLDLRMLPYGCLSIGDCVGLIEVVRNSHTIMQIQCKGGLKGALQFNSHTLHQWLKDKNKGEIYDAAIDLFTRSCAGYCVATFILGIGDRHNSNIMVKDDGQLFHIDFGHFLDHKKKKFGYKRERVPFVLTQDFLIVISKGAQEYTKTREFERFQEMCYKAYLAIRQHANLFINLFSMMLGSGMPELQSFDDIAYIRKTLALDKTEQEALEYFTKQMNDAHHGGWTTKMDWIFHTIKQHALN
Chain of Phosphatidylinositol 4,5-bisphosphate 3-kinase catalytic subunit beta isoform (P42338 whole entry, canonical isoform): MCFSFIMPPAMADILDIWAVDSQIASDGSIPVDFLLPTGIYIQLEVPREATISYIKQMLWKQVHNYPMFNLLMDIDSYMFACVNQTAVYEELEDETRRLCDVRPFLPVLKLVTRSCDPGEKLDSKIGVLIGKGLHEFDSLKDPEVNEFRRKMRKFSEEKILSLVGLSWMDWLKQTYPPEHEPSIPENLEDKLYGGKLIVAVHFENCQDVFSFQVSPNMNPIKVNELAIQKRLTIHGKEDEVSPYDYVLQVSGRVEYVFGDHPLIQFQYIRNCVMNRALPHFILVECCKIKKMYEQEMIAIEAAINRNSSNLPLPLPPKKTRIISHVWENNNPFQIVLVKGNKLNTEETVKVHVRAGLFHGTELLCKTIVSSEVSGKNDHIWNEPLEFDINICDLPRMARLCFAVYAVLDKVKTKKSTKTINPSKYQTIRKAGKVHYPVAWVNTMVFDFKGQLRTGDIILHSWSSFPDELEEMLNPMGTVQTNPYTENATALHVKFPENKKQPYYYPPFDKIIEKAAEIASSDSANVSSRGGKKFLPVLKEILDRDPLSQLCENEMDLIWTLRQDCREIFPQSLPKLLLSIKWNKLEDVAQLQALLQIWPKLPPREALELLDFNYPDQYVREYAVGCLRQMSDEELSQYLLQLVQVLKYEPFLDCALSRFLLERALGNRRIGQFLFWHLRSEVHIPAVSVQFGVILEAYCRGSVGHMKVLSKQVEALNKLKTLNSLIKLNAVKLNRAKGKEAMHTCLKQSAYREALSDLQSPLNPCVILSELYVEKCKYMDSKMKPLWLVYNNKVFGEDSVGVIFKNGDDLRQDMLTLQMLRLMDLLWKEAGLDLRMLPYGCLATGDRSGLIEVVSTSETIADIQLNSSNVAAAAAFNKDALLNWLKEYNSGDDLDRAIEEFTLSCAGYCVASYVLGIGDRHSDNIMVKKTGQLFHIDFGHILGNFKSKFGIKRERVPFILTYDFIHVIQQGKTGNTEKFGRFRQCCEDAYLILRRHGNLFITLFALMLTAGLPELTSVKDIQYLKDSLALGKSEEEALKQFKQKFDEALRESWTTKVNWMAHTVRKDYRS

SMILES	OD [1]	inhibition (INH) [2] [%]	other results
Cc1ccc(CSc2nnc(-c3ccc(C)cc3O)o2)cc1	0.65	11.42	
COc1ccc(CSc2nnc(-c3ccc(C)cc3O)o2)cc1	0.83	13.67	
Cc1ccc(-c2nnc(SCc3ccccc3Cl)o2)c(O)c1	0.79	8.99	
COc1ccc(-c2nnc(SCc3ccccc3)o2)c(O)c1	0.81	4.5	
Cc1ccc(-c2nnc(SCc3ccc(F)cc3)o2)c(O)c1	0.82	4.5	
COc1ccc(-c2nnc(SCc3ccc(C)cc3)o2)c(O)c1	0.9	6.29	
COc1ccc(CSc2nnc(-c3ccc(OC)cc3O)o2)cc1	0.75	11.33	
C/C=C/C[C@@H](C)[C@@H](O)[C@H]1C(=O)N[C@@H](CC)C(=O)N(C)CC(=O)N(C)[C@@H](CC(C)C)C(=O)N[C@@H](C(C)C)C(=O)N(C)[C@@H](CC(C)C)C(=O)N[C@@H](C)C(=O)N[C@H](C)C(=O)N(C)[C@@H](CC(C)C)C(=O)N(C)[C@@H](CC(C)C)C(=O)N(C)[C@@H](C(C)C)C(=O)N1C [CYCLOSPORINE]		69.77	
COc1ccc(-c2nnc(SCc3cccc([N+](=O)[O-])c3)o2)c(O)c1	0.86	19.33	IC50 [3]: > 100 µM; IC50 [4]: 29.7 µM; IC50 [5]: 2.47 µM; IC50 [6]: 17.9 µM
COc1cccc(CSc2nnc(-c3ccc(C)cc3O)o2)c1	0.87	20.59	IC50 [3]: 13.6 µM; IC50 [4]: > 100 µM; IC50 [5]: 2.59 µM; IC50 [6]: 1.97 µM
O=c1cc(N2CCOCC2)oc2c(-c3ccccc3)cccc12 [LY-294002]			IC50 [4]: 0.57 µM
Cc1ccc(-c2nnc(SCc3ccc([N+](=O)[O-])cc3)o2)c(O)c1	0.89	38.76	IC50 [3]: > 100 µM; Activity [7]: 2.16%; Activity [8]: 96.35%; IC50 [4]: 25.6 µM; Activity [9]: 26.59%; IC50 [5]: 0.31 µM; Activity [10]: 6.26%; Activity (Mus musculus): Dose-dependent effect; Activity [11]: 27.4%; Activity [12]: 6.69%; IC50 [6]: 54.9 µM
COc1ccc(-c2nnc(SCc3ccccc3Cl)o2)c(O)c1	0.89	17.36	
COc1ccc(-c2nnc(SCc3ccc(Cl)cc3)o2)c(O)c1	0.87	11.96	
COc1ccc(-c2nnc(SCc3cccc(Cl)c3)o2)c(O)c1	0.9	22.03	IC50 [3]: 43.7 µM; IC50 [4]: > 100 µM; IC50 [5]: 1.87 µM; IC50 [6]: 15.4 µM
COc1ccc(-c2nnc(SCc3cccc(C)c3)o2)c(O)c1	1.12	16.28	
COc1ccc(-c2nnc(SCc3ccccc3F)o2)c(O)c1	0.79	34.35	IC50 [3]: 51.8 µM; IC50 [4]: 19 µM; IC50 [5]: 0.59 µM; IC50 [6]: 33.9 µM
Cc1ccc(-c2nnc(SCc3ccccc3)o2)c(O)c1	0.86	9.08	
Cc1ccc(-c2nnc(SCc3ccccc3F)o2)c(O)c1	0.82	-6.92	
COc1ccc(-c2nnc(SCc3ccc(F)cc3)o2)c(O)c1	0.87	29.32	IC50 [3]: > 100 µM; IC50 [4]: 11.5 µM; IC50 [5]: 0.98 µM; IC50 [6]: 31.2 µM
Cc1ccc(-c2nnc(SCc3cccc(Cl)c3)o2)c(O)c1	0.7	-0.72	
COc1ccc(-c2nnc(SCc3ccc([N+](=O)[O-])cc3)o2)c(O)c1	0.83	14.39	
COc1cccc(CSc2nnc(-c3ccc(OC)cc3O)o2)c1	0.71	11.06	
Cc1ccc(C(=O)O)c(O)c1		3.52	
Cc1ccc(-c2nnc(SCc3cccc([N+](=O)[O-])c3)o2)c(O)c1	0.81	-4.36	
COc1ccc(C(=O)O)c(O)c1 [4-METHOXYSALICYLIC ACID]		7.34	
Cc1cccc(CSc2nnc(-c3ccc(C)cc3O)o2)c1	0.8	5.22	
Cc1ccc(-c2nnc(SCc3ccccc3[N+](=O)[O-])o2)c(O)c1	0.74	11.42	
Cc1ccc(-c2nnc(SCc3ccc(Cl)cc3)o2)c(O)c1	0.75	13.4	
COc1ccc(-c2nnc(SCc3ccccc3[N+](=O)[O-])o2)c(O)c1	0.91	3.96	
